This is an account of results in ChEMBL document CHEMBL3621099, “Design and synthesis of carbazole carboxamides as promising inhibitors of Bruton's tyrosine kinase (BTK) and Janus kinase 2 (JAK2)” (Bioorg Med Chem Lett, 2015).

SMILES strings stand for the structures.

Data set [1] concerns the target Tyrosine-protein kinase BTK (Homo sapiens, UniProt Q06187). Kind of data set: Inhibition of human recombinant BTK.
The target in data set [2] is T1, Cytoplasmic tyrosine-protein kinase BMX (Homo sapiens, UniProt P51813).
T1 sequence (P51813 whole entry): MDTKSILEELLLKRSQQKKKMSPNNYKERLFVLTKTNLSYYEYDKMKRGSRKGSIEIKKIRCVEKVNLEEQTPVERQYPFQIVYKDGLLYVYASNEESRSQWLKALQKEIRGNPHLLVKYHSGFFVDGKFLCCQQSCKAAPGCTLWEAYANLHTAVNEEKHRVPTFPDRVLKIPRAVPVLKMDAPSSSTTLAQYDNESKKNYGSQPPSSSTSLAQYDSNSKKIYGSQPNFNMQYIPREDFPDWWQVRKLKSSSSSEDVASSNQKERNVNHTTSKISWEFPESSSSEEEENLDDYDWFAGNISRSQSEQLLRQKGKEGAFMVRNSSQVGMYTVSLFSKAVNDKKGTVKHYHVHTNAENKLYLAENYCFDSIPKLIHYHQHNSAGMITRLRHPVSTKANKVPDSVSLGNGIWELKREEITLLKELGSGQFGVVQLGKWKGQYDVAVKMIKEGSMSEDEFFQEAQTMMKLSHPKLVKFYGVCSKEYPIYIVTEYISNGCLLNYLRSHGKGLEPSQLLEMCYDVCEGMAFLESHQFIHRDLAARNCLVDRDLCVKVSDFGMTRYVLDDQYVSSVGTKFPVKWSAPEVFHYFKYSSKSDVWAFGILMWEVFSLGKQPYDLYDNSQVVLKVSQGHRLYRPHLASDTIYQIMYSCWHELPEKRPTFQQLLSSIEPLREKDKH
Kind of data set: Inhibition of BMX (unknown origin).

Data set [3] deals with T2, Tyrosine-protein kinase ITK/TSK (Homo sapiens, UniProt Q08881).
T2 sequence (Q08881 whole entry): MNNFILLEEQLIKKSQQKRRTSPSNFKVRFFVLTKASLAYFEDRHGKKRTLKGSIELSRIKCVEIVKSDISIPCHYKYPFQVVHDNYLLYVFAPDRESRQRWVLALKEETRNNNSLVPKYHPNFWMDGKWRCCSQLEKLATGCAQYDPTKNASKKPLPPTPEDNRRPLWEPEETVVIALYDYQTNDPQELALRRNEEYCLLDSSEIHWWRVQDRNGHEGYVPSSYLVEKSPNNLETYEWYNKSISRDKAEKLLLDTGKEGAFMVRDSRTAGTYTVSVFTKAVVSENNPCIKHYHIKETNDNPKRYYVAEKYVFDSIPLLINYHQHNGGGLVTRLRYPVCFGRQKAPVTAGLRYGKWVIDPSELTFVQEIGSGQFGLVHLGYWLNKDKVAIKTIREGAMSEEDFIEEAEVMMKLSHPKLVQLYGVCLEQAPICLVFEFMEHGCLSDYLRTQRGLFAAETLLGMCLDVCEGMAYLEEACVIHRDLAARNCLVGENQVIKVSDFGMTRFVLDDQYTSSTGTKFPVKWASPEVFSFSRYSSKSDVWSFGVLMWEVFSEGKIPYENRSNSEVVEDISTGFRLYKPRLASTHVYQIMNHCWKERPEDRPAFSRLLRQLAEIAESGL
Kind of data set: Inhibition of ITK (unknown origin).

Data set [4] has as its target T3, Tyrosine-protein kinase Tec (Homo sapiens, UniProt P42680).
T3 sequence (P42680 whole entry): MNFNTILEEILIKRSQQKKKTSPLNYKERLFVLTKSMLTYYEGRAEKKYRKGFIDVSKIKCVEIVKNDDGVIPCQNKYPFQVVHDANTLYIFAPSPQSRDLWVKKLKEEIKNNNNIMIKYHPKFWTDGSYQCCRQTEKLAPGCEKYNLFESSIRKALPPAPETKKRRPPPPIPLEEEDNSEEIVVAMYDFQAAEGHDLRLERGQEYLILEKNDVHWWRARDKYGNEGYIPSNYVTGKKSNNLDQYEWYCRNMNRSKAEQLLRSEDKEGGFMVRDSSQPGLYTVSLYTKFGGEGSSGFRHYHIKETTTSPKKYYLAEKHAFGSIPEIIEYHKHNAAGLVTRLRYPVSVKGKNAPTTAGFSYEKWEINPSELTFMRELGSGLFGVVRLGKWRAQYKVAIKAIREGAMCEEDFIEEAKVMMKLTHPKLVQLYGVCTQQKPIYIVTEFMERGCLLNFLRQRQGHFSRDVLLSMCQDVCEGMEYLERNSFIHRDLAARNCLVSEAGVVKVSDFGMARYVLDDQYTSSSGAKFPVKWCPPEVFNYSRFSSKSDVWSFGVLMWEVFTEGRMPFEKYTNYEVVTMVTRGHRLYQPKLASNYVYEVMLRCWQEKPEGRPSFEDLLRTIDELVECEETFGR
Kind of data set: Inhibition of TEC (unknown origin).

For data set [5], the target named is T4, Tyrosine-protein kinase TXK (Homo sapiens, UniProt P42681).
T4 sequence (P42681 whole entry): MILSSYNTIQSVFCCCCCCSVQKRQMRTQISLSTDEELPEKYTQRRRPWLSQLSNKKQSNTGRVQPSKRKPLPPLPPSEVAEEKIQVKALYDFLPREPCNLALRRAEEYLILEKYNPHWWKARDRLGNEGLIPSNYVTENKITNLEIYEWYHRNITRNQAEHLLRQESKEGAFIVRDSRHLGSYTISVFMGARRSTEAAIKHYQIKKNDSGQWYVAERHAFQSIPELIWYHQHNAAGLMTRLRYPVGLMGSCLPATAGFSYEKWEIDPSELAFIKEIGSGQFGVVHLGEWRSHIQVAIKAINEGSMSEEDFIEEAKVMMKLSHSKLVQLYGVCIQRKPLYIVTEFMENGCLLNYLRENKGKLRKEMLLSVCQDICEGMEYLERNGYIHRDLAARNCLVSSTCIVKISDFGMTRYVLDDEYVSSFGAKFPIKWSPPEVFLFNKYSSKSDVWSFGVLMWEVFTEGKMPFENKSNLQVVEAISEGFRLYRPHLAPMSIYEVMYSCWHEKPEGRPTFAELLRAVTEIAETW
In words: Inhibition of TXK (unknown origin).

Another data set deals with T5, Aurora kinase A (Homo sapiens, UniProt O14965).
T5 sequence (O14965 whole entry): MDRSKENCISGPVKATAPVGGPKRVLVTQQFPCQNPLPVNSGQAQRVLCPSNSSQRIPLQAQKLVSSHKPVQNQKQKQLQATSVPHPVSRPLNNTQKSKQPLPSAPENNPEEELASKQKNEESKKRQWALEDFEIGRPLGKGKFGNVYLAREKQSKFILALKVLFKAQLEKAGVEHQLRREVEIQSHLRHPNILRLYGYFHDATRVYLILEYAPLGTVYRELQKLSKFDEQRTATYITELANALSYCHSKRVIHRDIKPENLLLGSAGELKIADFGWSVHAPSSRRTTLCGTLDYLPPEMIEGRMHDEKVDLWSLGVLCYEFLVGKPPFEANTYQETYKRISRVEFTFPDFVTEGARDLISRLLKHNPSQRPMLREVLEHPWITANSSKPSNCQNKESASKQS
Kind of data set: Inhibition of Aurora-A (unknown origin).

In data set [6] the target is Cyclin-dependent kinase 2 (Homo sapiens, UniProt P24941). In words: Inhibition of CDK2 (unknown origin).
Data set [7] has as its target Mast/stem cell growth factor receptor Kit (Homo sapiens, UniProt P10721). In words: Inhibition of cKIT (unknown origin).
Data set [8] concerns the target Tyrosine-protein kinase Lck (Homo sapiens, UniProt P06239). In words: Inhibition of LCK (unknown origin).
Data set [9] concerns the target Tyrosine-protein kinase Lyn (Homo sapiens, UniProt P07948). Kind of data set: Inhibition of LYNa (unknown origin).
Data set [10] deals with Non-receptor tyrosine-protein kinase TYK2 (Homo sapiens, UniProt P29597). In words: Inhibition of TYK2 (unknown origin).
Data set [11] can be described thus: Drugrecovery in human liver microsomes after 10 mins. In kind it is ADME. The procedure, abridged:
(§1)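 Test compound at 0.5 μM was incubated with human, rat or mouse liver microsomes for 10 minutes at 37 °C. The readout was the percentage of unchanged compound recovered after incubation.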
(Liver microsomes are vesicles of endoplasmic reticulum, rich in cytochrome P450 enzymes.)

Data set [12] is described as follows: Drugrecovery in rat liver microsomes after 10 mins. It is filed as ADME. The procedure, abridged: as §1
Data set [13] can be described thus: Drugrecovery in mouse liver microsomes after 10 mins. It is filed as ADME. The procedure, abridged: as §1
The nature of data set [14]: AUC in mouse at 10 mg/kg, po. In kind it is ADME, organism-based. The conditions noted are these: in vivo.
Data set [15] addresses Tyrosine-protein kinase JAK2 (Homo sapiens, UniProt O60674). In words: Inhibition of JAK2 (unknown origin).

Sequence of Tyrosine-protein kinase Lyn (P07948 whole entry): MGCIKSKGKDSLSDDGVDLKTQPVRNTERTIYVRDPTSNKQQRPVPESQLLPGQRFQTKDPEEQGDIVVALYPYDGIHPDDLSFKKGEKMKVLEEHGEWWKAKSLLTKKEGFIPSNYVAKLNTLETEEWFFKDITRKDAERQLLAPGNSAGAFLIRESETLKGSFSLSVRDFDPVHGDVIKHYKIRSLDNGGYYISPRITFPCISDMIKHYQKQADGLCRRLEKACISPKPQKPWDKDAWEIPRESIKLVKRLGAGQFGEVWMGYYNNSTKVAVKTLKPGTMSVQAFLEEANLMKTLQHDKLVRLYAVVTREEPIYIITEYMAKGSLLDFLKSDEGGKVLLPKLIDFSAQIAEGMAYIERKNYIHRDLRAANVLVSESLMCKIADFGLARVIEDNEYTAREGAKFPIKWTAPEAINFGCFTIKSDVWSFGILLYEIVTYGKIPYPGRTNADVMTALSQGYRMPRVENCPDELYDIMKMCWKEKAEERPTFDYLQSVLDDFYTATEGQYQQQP
Sequence of Tyrosine-protein kinase Lck (P06239 whole entry): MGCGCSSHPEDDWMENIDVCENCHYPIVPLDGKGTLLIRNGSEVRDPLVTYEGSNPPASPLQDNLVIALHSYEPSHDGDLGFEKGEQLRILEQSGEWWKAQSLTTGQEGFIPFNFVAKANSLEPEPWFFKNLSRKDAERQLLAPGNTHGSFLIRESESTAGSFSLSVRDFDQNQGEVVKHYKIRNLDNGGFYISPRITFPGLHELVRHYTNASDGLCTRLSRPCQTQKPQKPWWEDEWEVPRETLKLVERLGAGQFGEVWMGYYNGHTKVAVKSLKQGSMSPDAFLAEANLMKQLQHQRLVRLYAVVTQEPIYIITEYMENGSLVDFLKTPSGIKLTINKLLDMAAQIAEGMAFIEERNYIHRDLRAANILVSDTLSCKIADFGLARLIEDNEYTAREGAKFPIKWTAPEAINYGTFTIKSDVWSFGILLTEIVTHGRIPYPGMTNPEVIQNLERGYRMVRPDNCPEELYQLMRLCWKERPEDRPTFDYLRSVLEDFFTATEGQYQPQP
Sequence of Mast/stem cell growth factor receptor Kit (P10721 whole entry): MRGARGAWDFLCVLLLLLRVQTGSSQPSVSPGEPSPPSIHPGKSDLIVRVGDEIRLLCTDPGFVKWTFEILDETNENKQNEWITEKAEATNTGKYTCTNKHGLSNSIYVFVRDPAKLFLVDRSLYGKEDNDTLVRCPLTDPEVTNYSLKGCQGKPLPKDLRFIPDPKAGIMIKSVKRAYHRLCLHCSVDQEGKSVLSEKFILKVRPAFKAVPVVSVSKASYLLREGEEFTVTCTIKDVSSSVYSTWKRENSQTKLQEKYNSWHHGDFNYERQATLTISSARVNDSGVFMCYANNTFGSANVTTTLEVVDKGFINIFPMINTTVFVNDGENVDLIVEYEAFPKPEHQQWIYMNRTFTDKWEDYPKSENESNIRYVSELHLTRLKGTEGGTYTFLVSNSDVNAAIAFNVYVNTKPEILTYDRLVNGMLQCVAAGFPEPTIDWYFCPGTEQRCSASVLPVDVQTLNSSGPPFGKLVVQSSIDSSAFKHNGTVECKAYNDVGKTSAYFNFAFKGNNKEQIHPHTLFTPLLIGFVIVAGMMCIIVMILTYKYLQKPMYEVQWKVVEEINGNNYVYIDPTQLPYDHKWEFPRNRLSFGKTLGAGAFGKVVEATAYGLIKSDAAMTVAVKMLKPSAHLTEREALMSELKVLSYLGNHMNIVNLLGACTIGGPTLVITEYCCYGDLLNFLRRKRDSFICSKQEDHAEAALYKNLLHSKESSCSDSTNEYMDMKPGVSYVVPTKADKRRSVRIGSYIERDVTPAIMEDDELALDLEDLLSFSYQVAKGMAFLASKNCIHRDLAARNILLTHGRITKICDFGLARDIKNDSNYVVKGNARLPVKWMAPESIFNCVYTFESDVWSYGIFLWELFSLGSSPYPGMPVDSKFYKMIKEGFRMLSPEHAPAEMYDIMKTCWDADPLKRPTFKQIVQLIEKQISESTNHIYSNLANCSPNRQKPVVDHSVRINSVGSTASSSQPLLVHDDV
Sequence of Non-receptor tyrosine-protein kinase TYK2 (P29597 whole entry): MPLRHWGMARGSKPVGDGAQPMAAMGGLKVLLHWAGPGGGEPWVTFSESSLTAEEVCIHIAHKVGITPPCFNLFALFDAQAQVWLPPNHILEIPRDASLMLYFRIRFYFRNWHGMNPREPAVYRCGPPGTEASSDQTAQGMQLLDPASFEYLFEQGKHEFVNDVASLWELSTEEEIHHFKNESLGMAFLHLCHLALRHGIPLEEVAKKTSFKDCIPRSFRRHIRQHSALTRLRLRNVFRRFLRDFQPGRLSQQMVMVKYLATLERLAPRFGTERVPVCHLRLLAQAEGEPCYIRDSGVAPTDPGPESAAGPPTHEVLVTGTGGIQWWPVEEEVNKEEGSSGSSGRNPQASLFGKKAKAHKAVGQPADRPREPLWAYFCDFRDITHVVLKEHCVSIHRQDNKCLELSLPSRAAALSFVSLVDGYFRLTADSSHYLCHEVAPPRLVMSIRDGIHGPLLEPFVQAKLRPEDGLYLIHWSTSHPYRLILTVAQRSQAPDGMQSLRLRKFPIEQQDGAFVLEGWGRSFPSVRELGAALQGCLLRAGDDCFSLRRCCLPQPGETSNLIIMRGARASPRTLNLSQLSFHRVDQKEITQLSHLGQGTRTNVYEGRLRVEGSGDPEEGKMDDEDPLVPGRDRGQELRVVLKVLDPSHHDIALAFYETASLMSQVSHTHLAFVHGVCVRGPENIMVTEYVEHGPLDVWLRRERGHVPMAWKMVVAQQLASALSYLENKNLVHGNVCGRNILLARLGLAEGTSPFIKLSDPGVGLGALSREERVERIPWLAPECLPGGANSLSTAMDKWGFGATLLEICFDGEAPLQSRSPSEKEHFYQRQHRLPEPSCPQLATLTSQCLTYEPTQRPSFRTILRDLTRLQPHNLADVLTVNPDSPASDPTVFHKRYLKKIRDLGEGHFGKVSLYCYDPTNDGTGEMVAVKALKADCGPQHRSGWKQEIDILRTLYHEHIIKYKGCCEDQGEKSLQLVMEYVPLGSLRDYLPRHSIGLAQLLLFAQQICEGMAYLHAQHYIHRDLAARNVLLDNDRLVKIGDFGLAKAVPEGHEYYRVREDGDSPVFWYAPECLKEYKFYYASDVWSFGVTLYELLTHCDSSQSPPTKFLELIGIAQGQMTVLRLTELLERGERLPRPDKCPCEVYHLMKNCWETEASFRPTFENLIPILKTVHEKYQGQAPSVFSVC
Sequence of Tyrosine-protein kinase BTK (Q06187 whole entry): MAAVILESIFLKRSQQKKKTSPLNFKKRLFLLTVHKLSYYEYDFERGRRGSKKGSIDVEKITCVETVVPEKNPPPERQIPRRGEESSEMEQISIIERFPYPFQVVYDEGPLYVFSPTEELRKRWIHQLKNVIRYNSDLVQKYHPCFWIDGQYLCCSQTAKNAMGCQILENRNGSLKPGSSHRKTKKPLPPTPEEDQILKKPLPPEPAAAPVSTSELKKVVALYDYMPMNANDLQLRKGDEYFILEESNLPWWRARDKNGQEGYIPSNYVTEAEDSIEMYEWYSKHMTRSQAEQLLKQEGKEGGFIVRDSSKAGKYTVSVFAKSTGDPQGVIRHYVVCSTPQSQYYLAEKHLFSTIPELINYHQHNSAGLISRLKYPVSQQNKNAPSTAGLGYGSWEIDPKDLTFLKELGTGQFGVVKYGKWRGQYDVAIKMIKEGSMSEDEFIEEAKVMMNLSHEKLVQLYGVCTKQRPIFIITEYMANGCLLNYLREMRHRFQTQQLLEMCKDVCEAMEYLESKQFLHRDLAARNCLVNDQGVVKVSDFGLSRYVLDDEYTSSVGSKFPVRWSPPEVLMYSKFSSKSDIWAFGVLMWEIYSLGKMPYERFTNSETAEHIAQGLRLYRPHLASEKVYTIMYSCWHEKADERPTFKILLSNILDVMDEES
Sequence of Tyrosine-protein kinase JAK2 (O60674 whole entry): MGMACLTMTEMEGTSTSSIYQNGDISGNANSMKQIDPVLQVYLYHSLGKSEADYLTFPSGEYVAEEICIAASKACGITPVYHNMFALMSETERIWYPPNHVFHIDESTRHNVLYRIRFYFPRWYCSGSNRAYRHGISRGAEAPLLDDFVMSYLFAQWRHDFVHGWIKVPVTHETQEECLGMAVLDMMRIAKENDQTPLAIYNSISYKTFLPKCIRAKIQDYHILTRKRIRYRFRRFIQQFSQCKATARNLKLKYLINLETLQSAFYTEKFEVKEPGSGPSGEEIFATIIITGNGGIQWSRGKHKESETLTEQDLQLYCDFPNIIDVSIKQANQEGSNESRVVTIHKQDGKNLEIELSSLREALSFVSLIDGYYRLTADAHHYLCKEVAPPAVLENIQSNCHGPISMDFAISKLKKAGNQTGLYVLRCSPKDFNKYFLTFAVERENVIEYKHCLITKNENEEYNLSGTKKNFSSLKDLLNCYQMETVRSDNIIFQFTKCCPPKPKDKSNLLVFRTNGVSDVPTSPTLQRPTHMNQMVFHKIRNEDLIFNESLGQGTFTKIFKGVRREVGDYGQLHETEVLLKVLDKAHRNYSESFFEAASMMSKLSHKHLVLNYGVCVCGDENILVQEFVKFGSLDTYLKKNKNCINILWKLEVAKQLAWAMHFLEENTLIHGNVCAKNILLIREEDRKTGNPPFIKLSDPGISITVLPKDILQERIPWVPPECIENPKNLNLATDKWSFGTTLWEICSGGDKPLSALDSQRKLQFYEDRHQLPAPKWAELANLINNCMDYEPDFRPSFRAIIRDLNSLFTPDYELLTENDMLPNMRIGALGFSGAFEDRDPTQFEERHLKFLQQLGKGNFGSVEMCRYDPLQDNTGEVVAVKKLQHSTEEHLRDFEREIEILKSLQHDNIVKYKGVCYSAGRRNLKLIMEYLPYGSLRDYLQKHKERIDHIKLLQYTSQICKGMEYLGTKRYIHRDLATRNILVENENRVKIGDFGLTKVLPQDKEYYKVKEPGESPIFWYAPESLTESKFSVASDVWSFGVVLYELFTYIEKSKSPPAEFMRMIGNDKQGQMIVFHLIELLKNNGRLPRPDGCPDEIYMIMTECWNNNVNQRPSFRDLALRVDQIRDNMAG

The IC50 is the concentration that gives 50% inhibition. As to `CN1CCN(C(=O)c2ccc3c(c2)[nH]c2c(C(N)=O)ccc(-c4cccc(NC(=O)c5ccc(N(C)C)cc5)c4F)c23)CC1`, the IC50 in [1] was determined as 3 nM; in data set [2], 109 nM; in data set [3], 115 nM; in data set [4], 41 nM; in data set [5] it was 95 nM; against Aurora kinase A it was 493 nM. In addition, the IC50 was greater than 50000 nM in data set [6]; 1050 nM in data set [7]; 569 nM in data set [8]; 824 nM in [9]; 14300 nM in data set [10].
The share remaining is the share of the starting amount still present when the sample was taken. Read a low share remaining as more turnover. Regarding `CC(C)(C)c1ccc(C(=O)N[C@@H]2CCCN(c3ccc(C(N)=O)c(Nc4ccc(C(=O)N5CCOCC5)cc4)n3)C2)cc1`, the share remaining at 10 min in data set [11], in data set [12] and in data set [13] was less than 3% each time.
Broadly, the AUC is the area under the concentration-time curve, a measure of exposure. Lower therefore signals less exposure. The compound `CN1CCN(C(=O)c2ccc3c(c2)[nH]c2c(C(N)=O)ccc(-c4ccccc4F)c23)CC1` had an AUC in [14] of 25.6 µM·h. For the same compound, the IC50 came out at 15 nM in data set [1]; 119 nM in data set [2]; 39 nM in data set [3]; 116 nM in data set [4]; 119 nM in data set [5]; 444 nM against Aurora kinase A. For the same compound, the 50% inhibitory concentration (IC50) in [6] came to 610 nM; in [7], 41 nM; in [8], 81 nM; in data set [9], 68 nM; in data set [10], 753 nM.
With `CC(=O)Nc1cccc(-c2ccc(C(N)=O)c3[nH]c4cc(C(=O)N5CCN(C)CC5)ccc4c23)c1C`, the IC50 in [15] is 212 nM; in data set [2], 193 nM; in [3], 55 nM; in [4], 162 nM; in data set [5] it was 172 nM; on Aurora kinase A it was greater than 2000 nM. The IC50 in data set [6] was 2700 nM; in data set [7], 471 nM; in data set [8] it was 108 nM; in data set [9], 204 nM; in data set [10], greater than 2000 nM.
